Screening results from PubChem BioAssay.
Arrestin-AP2 inh: blocks beta-arrestin peptide binding to AP2 adaptin | FITC-arrestin peptide / GST-AP2 beads, flow cytometry; AP2 beta2 appendage carries R879A mutation | inhibition, % at 10 µM | 0.31% of 340,000 active | AID 504490;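 active means inhibition above a set limit, near 3 SD of compounds lacking own fluorescence, cut at about 54% in these data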;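 further: plate controls were DMSO wells for no effect and 5 µM unlabelled arrestin peptide for full effect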
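Material – GST-tagged AP2 beta2-adaptin appendage (R879A) on 4 µm glutathione beads · Probe or stimulus – fluorescein-tagged arrestin peptide at 50 nM final · Timing – 12 min plus 1 h, RT · Detection – bead flow cytometry, FITC channel · Read-out basis – inhibition as reduced fluorescein signal on beads, percent · Medium – PBS plus Tween 20 (0.05%) and BSA (0.1%)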
ABCB6 inh 2: blocks the human ABCB6 transporter. fluorescence ratio to DMSO, % at 10 µM. 0.19% of 360,000 active. K562-ABCB6 porphyrin accumulation, flow cytometry, 1 h; hits give low values. Q9NP58. AID 602162;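 active means fluorescence ratio to DMSO below 75%, the collection mean minus 3 SD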;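 further: signal is porphyrin accumulated inside mitochondria; 100% equals median channel fluorescence of DMSO control wells; lower ratio means ABCB6 inhibition with less porphyrin fluorescence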
CendR NRP1 mod: alters CendR peptide binding to human NRP-1; O14786; FAM-RPARPAR peptide binding to NRP-1, fluorescence polarization; inhibition, % at 25 µM; 0.85% of 360,000 active; AID 602438;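 active means inhibition or corrected inhibition above about 18%, plus a signal ratio from 0.5 to 1.5, limit read from the data, passing the limit was not always enough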
Granule exo inh: blocks lytic granule exocytosis | TALL-104 LAMP-1 surface exposure, flow cytometry; cells stimulated with thapsigargin and PMA | inhibition, % at 10 µM | 0.66% of 360,000 active | AID 651702;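 active means inhibition above about 55%, limit read from the data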
ATG4B inh: ATG4B (human) cysteine protease inhibition; Q9Y4P1; ATG4B cleavage of LC3-PLA2, NBD-HPC fluorescence, 1 h; inhibition, % at 8.33 µM; 0.51% of 340,000 active; AID 504462; in the data active means inhibition above about 40%
Target sequence (Q9Y4P1 whole entry, looked up): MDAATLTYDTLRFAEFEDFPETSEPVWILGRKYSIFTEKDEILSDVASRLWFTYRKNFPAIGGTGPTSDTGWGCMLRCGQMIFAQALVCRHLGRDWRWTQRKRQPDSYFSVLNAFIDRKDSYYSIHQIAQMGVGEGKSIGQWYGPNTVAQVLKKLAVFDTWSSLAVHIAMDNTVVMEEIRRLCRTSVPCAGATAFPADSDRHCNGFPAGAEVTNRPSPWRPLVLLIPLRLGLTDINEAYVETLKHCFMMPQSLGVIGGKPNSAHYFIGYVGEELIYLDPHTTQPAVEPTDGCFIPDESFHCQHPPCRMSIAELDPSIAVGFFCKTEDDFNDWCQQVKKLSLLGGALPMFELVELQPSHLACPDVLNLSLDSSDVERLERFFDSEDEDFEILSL
Myeloid diff 2: myeloid differentiation induction | AID 624256 | 1% of 360,000 active | calls only at 10 µM | ER-HoxA9 myeloid progenitors, lysozyme-GFP differentiation, flow cytometry;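 active means normalized GFP-positive differentiation at or above the plate's own cutoff, the solvent-only control mean plus 3 SD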;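 further: cells exposed to compound for four days before flow analysis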
Numbers without * were called inactive; i = inactive; ? = inconclusive; . = no result given; + = active, no number. Only some compounds are listed: those with a hit (about 3.3% of all), similar ones and a draw of the others.

SMILES	Arrestin-AP2 inh	ABCB6 inh 2	CendR NRP1 mod	Granule exo inh	ATG4B inh	Myeloid diff 2
OC(c1ccc(F)c(F)c1)c1nc(-c2ccc(F)c(Cl)c2)cs1 (stereo unspecified)	.	96.0	7.9	1.7	.	i
COc1cccc2c1-c1c(C(=O)O)cccc1C2=O	-1.2	99.0	-2.2	-4.9	-4.6	i
CC(C)c1ccc(OCC(=O)NCc2ccccc2)cc1	23.4	95.0	52.2*	-4.0	1.0	i
CCn1c(SCC(=O)NC2CC2)nc2ccccc21	.	97.0	-7.1	-2.4	.	i
O=C(N/N=C/C(Br)=C/c1ccccc1)c1cc(-c2ccco2)[nH]n1	-11.8	100.0	-41.4	13.4	-2.1	+
O=C1c2cccc3cc([N+](=O)[O-])cc(c23)C(=O)N1CCN1CCCC1	-1.7	99.0	30.1*	38.0	-3.2	?
O=S(=O)(NCC1CC1)c1cccc(S(=O)(=O)N2CCCC2)c1	-3.9	102.0	-0.2	1.3	4.8	+
O=C1/C(=C/Nc2ccc3c(c2)OCO3)CCc2ccccc21	14.2	99.0	-81.6	97.9*	24.7	i
CCn1ccnc1CNC(=O)CC1C(=O)NCCN1CC(c1ccccc1)c1ccccc1 (stereo unspecified)	-1.2	100.0	11.9	-0.4	10.4	i
COc1cccc(CC(=O)OCC(=O)Nc2c(C)nn(-c3ccccc3)c2C)c1	-0.1	94.0	0.4	-3.2	-14.5	i
CC(C)(C)OC(=O)C[C@H]1C/C=C\C[C@H](CC(=O)N(CCO)Cc2ccccc2)C(=O)N[C@@H](Cc2ccccc2)COC1=O	-1.2	90.0	30.4*	-0.1	-1.2	i
N#Cc1ccccc1COc1cccc2c1CCCC2O (stereo unspecified)	-5.8	81.0	2.1	-11.3	-3.2	i
COc1cc(/C=C/C(=O)OCC(=O)c2ccc(OC(F)F)cc2)ccc1O	-5.4	96.0	15.2	67.1*	-8.7	i
COC(=O)c1oc2ccc(OC)cc2c1N	-0.1	100.0	-4.3	2.4	-2.2	+
Cn1c(CCN2CCCC2)nc2cc(NC(=O)COc3ccc(Cl)cc3)ccc21	.	104.0	18.9*	3.8	.	i
COc1cccc(/C=C2\N=C(C3CCCCC3)OC2=O)c1OC	-1.6	100.0	-7.3	60.3*	0.8	i
Cc1cc(C)cc(N(C(=O)c2ccccn2)C(C(=O)NC2CCCCC2)c2cccs2)c1 (stereo unspecified)	-12.9	94.0	-11.8	-0.2	-15.2	i
Cc1ccc2nc(CN(C)C(=O)[C@H]3O[C@@H](n4ccc(N)nc4=O)[C@H](O)[C@@H]3O)[nH]c2c1	.	101.0	7.3	-0.6	.	i
COc1cc(CNc2ccc(N3CCCC3)cc2)ccc1OCc1ccccc1	12.7	119.0	-6.3	-3.3	7.0	+
Oc1ccc2ccccc2c1/C=N/Nc1ccccc1	17.8	108.0	8.4	7.1	7.1	i
COc1ccc(CNC(=O)C(CCSC)NS(=O)(=O)c2ccccc2F)cc1 (stereo unspecified)	18.3	87.0	7.3	8.0	-5.0	i
COc1ccc(NS(=O)(=O)c2cc([N+](=O)[O-])ccc2N/N=C/c2c(C)[nH]c3ccccc23)cc1	-7.0	848.0	-96.6	-0.8	1.9	+
NNc1ncnc2scc(-c3ccc(Cl)cc3)c12	35.0	96.0	8.6	-3.3	-3.8	+
CC(C)C[C@H]1CNC(=S)N1C[C@H]1CCCN1C[C@H](Cc1ccccc1)N1C[C@H](Cc2ccc(O)cc2)N(CC2CCCCC2)C1=S	.	94.0	13.5	25.1	.	+
c1cnn(-c2cncc(-n3cccn3)n2)c1	-35.5	98.0	2.1	2.2	-15.3	i
SMILES	Arrestin-AP2 inh	ABCB6 inh 2	CendR NRP1 mod	Granule exo inh	ATG4B inh	Myeloid diff 2
CCC(c1nnnn1-c1ccc2c(c1)OCCO2)N1CCN(CC)CC1 (stereo unspecified)	.	100.0	-3.8	2.3	.	i
CC1CCCCN1S(=O)(=O)c1ccc2c(c1)CCN2C(=O)CCC(=O)O (stereo unspecified)	8.8	89.0	-4.1	-0.9	-2.7	i
CCC1=Nc2cc(C(=O)NCCN3CCOCC3)ccc2Sc2ccc(C)cc21	-5.0	108.0	1.0	-1.8	2.8	i
O=c1ccc2cc(S(=O)(=O)NCc3ccccc3)ccc2[nH]1	18.8	99.0	5.4	1.1	-3.3	i
O=C(NCCCn1ccnc1)c1ccc(Cl)c(S(=O)(=O)N2CCOCC2)c1	14.4	100.0	35.0*	-7.0	4.1	i
COc1ccc(/C=C2\CN(Cc3ccccc3)C/C(=C\c3ccc(OC)c(O)c3)C2=O)cc1O	4.3	95.0	5.6	67.2*	23.9	?
COc1cc(OC)c2c(-c3ccccc3)cc(=O)oc2c1C(CCN1CCCCC1)c1ccc2c(c1)OCO2 (stereo unspecified)	-8.0	92.0	13.2	-2.3	18.6	i
O=C(NCc1cccs1)c1ccc(S(=O)(=O)N2CCOCC2)cc1	-8.2	95.0	21.3*	4.5	-4.4	i
Cc1nnc(NC(=O)CS(=O)(=O)Cc2ccccc2)s1	4.1	106.0	0.9	-3.8	-7.3	i
CN(C(=O)c1ccccc1NC(=O)C(F)(F)F)c1ccccc1	9.7	60.0*	-4.1	2.0	-16.4	i
CC(C)CCn1c(N2CCc3ccccc3C2)nc2c1c(=O)[nH]c(=O)n2C	0.9	95.0	5.4	-2.9	-8.4	i
CC1CCCCN1S(=O)(=O)c1ccc(N(C(=O)c2cnccn2)C(C(=O)NC2CCCCC2)c2cccs2)cc1 (stereo unspecified)	-3.7	94.0	28.4*	12.8	-5.2	i
Cc1cc[n+](-c2[nH]c(=O)sc2/C=N/NC([S-])=Nc2ccccc2)cc1C	6.1	89.0	34.8*	0.8	-5.7	i
COc1ccc(C2NCCc3c2[nH]c2ccccc32)cc1COc1ccc(F)cc1 (stereo unspecified)	11.1	106.0	10.7	28.6	19.2	+
CCN(CC)c1c([N+](=O)[O-])c(=O)n(C)c2ccccc12	9.7	100.0	-9.1	10.5	3.6	i
CS(=O)(=O)N1CCC(Oc2cccc(C(=O)NCCCC3CCCC3)c2)CC1	60.9*	95.0	-1.7	0.1	-6.0	i
CN(C)c1ccc(N=C/C=C2\N(C)c3ccccc3C2(C)C)cc1	16.7	229.0	-54.9	-1.4	2.9	+
COc1ccc(CCC(=O)N2CCCc3ccccc32)cc1	1.4	106.0	28.3*	2.3	12.5	i
CCCN(CC(=O)Nc1ccccc1C)C(=O)c1ccc(C2SCCS2)cc1	1.3	94.0	25.7*	13.6	6.5	i
